Legend:
Format in all cases: functional
[1] = test system: Mammaliicoccus sciuri; assay: Antimicrobial activity against mecA-deficient Staphylococcus sciuri harboring staphylococcus aureus mecA gene assessed as resistant isolates
Summary of the method: (§1)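 Nasal S. sciuri isolates from the Indonesian population, grouped by presence of the S. aureus mecA and S. sciuri mecA genes. Susceptibility to the additional antibiotics was tested on the automated Vitek 2 system (AST-P549 card), and the number of resistant isolates in each group was counted.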

[2] = test system: Mammaliicoccus sciuri; assay: Antimicrobial activity against mecA-positive Staphylococcus sciuri harboring staphylococcus aureus mecA gene assessed as resistant isolates; summary of the method: as §1
[3] = test system: Mammaliicoccus sciuri; assay: Antimicrobial activity against mecA-positive Staphylococcus sciuri assessed as resistant isolates; summary of the method: as §1
[4] = test system: Mammaliicoccus sciuri; assay: Antimicrobial activity against mecA-deficient Staphylococcus sciuri assessed as resistant isolates; summary of the method: as §1

Compound	Activity [1] [%]	Activity [2] [%]	Activity [3] [%]	Activity [4] [%]
CC[C@H]1OC(=O)[C@H](C)[C@@H](O[C@H]2C[C@@](C)(OC)[C@@H](O)[C@H](C)O2)[C@H](C)[C@@H](O[C@@H]2O[C@H](C)C[C@H](N(C)C)[C@H]2O)[C@](C)(O)C[C@@H](C)C(=O)[C@H](C)[C@@H](O)[C@]1(C)O [ERYTHROMYCIN]	33.3	23.1	0	0
CC(=O)O[C@H]1C[C@@]2(C)[C@@H](C[C@@H](O)[C@H]3[C@@]4(C)CC[C@@H](O)[C@@H](C)[C@@H]4CC[C@@]32C)/C1=C(\CCC=C(C)C)C(=O)O [FUSIDIC ACID]	44.4	69.2	60	55.6
CCn1cc(C(=O)O)c(=O)c2cc(F)c(N3CCNCC3)cc21 [NORFLOXACIN]	66.7	15.4	0	0
CO[C@H]1/C=C/O[C@@]2(C)Oc3c(C)c(O)c4c(O)c(c(/C=N/N5CCN(C)CC5)c(O)c4c3C2=O)NC(=O)/C(C)=C\C=C\[C@H](C)[C@H](O)[C@@H](C)[C@@H](O)[C@@H](C)[C@H](OC(C)=O)[C@@H]1C [RIFAMPIN]	11.1	15.4	0	0
CN(C)[C@@H]1C(O)=C(C(N)=O)C(=O)[C@@]2(O)C(O)=C3C(=O)c4c(O)cccc4[C@@](C)(O)[C@H]3C[C@@H]12 [TETRACYCLINE]	77.8	46.2	5	11.1
CN[C@H](CC(C)C)C(=O)N[C@H]1C(=O)N[C@@H](CC(N)=O)C(=O)N[C@H]2C(=O)N[C@H]3C(=O)N[C@H](C(=O)N[C@H](C(=O)O)c4cc(O)cc(O)c4-c4cc3ccc4O)[C@H](O)c3ccc(c(Cl)c3)Oc3cc2cc(c3O[C@@H]2O[C@H](CO)[C@@H](O)[C@H](O)[C@H]2O[C@H]2C[C@](C)(N)[C@H](O)[C@H](C)O2)Oc2ccc(cc2Cl)[C@H]1O [VANCOMYCIN]	0	0	0	0
GENTAMICIN	55.5	38.5	0	0

— ChEMBL document CHEMBL1671763, “Nasal carriage of methicillin-resistant and methicillin-sensitive strains of Staphylococcus sciuri in the Indonesian population” (2010)
